# Measurements as given in ChEMBL document CHEMBL5674882, “Benzolactam-related compounds promote apoptosis of HIV-infected human cells via protein kinase C-induced HIV latency reversal” (J Biol Chem, 2019).
# The source made the active and inactive calls. No cut-off for these calls is given here.
# Legend:
# [1] = Toxicity in human A3.01 cells assessed as reduction in cell viability after 48 hrs by WST8 assay; format: cell-based
# Method in brief: (§1)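 Parental, uninfected lines (A3.01 for ACH-2, U937 for U1) at 5 × 10^5 cells/ml cultured with or without drug. Viable cells read at 48 h (day 2) and expressed as % of untreated control. CC50 taken as the concentration lowering viability by 50%.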
# [2] = biological target: T1, Protein kinase C (PKC) (Homo sapiens) (UniProt O94806+P41743+P17252+P05129+Q05655+P05771+Q05513+Q02156+P24723+Q15139+Q04759); assay: Activation of PKC in human J-Lat 6.3 cells infected with latent HIV-1 assessed as reversal of HIV-1 latency by measuring increase of GFP-positive cells at 10 uM in presence of PKC theta/delta/epsilon/eta inhibitor PKCtheta/delta inhibitor incubated for 24 hrs by flow cytometry; format: cell-based
# Method in brief: (§2)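 J-Lat 6.3 cells pretreated 3 h with a PKC inhibitor: Gö 6983 1 µM, Gö 6976 1 µM, GF 109203X 1 µM, PKCθ/δ inhibitor 10 µM, or Rottlerin 1 µM. Then exposed to 10 µM compound for 24 h; GFP-positive cells counted by flow cytometry. Mean ± S.D.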
# [3] = test system: U1; assay: Induction of apoptosis in human U1 cells at 1 uM incubated for 48 hrs after pre-incubated for 2 hrs with 20 uM caspase inhibitor Q-VD-Oph by propidium iodide/annexin-V staining based flow cytometry; format: functional, cell-based
# Method in brief: (§3)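 ACH-2 or U1 cells pretreated 2 h with 20 µM pan-caspase inhibitor Q-VD-Oph, then exposed to 1 µM compound for 48 h. Annexin-V/PI staining by flow cytometry; apoptotic proportions compared with and without Q-VD-Oph. Mean ± S.D.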
# [4] = test system: ACH-2 cell line; assay: Induction of apoptosis in human ACH-2 cells assessed as caspase-3 activation at 1 uM incubated for 24 hrs by flow cytometry; format: functional
# Method in brief: (§4)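 Cells fixed in 1% paraformaldehyde, permeabilized, stained 30 min on ice with anti-active caspase-3 mAb, and analysed by flow cytometry. Three independent experiments.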
# [5] = biological target: T1, Protein kinase C (PKC) (Homo sapiens); assay: Activation of PKC in human J-Lat 6.3 cells infected with latent HIV-1 assessed as reversal of HIV-1 latency by measuring increase of GFP-positive cells at 10 uM in presence of PKC alpha/beta inhibitor Go-6976 incubated for 24 hrs by flow cytometry; format: cell-based; method in brief: as §2
# [6] = test system: J-Lat 6.3; assay: Induction of apoptosis in human J-Lat 6.3 cells assessed as caspase-3 activation at 1 uM incubated for 24 hrs by flow cytometry (reference value: 2.43%); format: functional; method in brief: as §4
# [7] = biological target: T1, Protein kinase C (PKC) (Homo sapiens); assay: Activation of PKC in human J-Lat 6.3 cells infected with latent HIV-1 assessed as reversal of HIV-1 latency by measuring increase of GFP-positive cells at 10 uM in presence of PKC delta inhibitor Rottlerin incubated for 24 hrs by flow cytometry; format: cell-based; method in brief: as §2
# [8] = test system: ACH-2 cell line; assay: Induction of apoptosis in human ACH-2 cells at 1 uM incubated for 48 hrs after pre-incubated for 2 hrs with 20 uM caspase inhibitor Q-VD-Oph by propidium iodide/annexin-V staining based flow cytometry; format: functional, cell-based; method in brief: as §3
# [9] = test system: J-Lat 6.3; assay: Induction of apoptosis in human J-Lat 6.3 cells at 1 uM incubated for 48 hrs by propidium iodide/annexin-V staining based flow cytometry (reference value: 3.16%); format: functional
# [10] = test system: U1; assay: Induction of apoptosis in human U1 cells at 1 uM incubated for 48 hrs by propidium iodide/annexin-V staining based flow cytometry (reference value: 3.16%); format: functional
# [11] = test system: U1; assay: Induction of apoptosis in human U1 cells assessed as caspase-3 activation at 1 uM incubated for 24 hrs by flow cytometry; format: functional; method in brief: as §4
# [12] = Toxicity in human PBMC assessed as reduction in cell viability after 5 days by WST8 assay; format: cell-based; settings: time 5 day
# Method in brief: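 PBMC from a healthy donor exposed to drug, with viability determined at day 5. CC50 is the concentration reducing viability by 50%.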
# [13] = test system: ACH-2 cell line; assay: Induction of apoptosis in human ACH-2 cells assessed as cleaved-PARP level at 1 uM incubated for 24 hrs by flow cytometry (reference value: 1.64%); format: functional
# Method in brief: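 Cells fixed, permeabilized, stained on ice with anti-cleaved PARP (Asp-214) mAb; % cleaved-PARP cells by flow cytometry. Means ± S.D. of three independent experiments.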
# [14] = test system: Jurkat; assay: Induction of apoptosis in human Jurkat cells assessed as caspase-3 activation at 1 uM incubated for 24 hrs by flow cytometry; format: functional; method in brief: as §4
# [15] = biological target: Protein kinase C (PKC); assay: Activation of PKC in human ACH-2 cells infected with latent HIV-1 assessed as reversal of HIV-1 latency by measuring increase in p24 antigen level incubated for 48 hrs by chemiluminescent enzyme immunoassay; format: cell-based; settings: ach-2 cell line
# [16] = test system: ACH-2 cell line; assay: Induction of apoptosis in human ACH-2 cells at 1 uM incubated for 48 hrs by propidium iodide/annexin-V staining based flow cytometry (reference value: 3.16%); format: functional
# [17] = test system: U-937; assay: Induction of apoptosis in human U-937 cells assessed as caspase-3 activation at 1 uM incubated for 24 hrs by flow cytometry; format: functional; method in brief: as §4
# [18] = test system: ACH-2 cell line; assay: Induction of apoptosis in human ACH-2 cells at 1 uM after 48 hrs by PI/annexin-V staining based flow cytometry; format: functional
# [19] = test system: J-Lat 6.3 (Homo sapiens); assay: Induction of apoptosis in human J-Lat 6.3 cells at 1 uM incubated for 48 hrs after pre-incubated for 2 hrs with 20 uM caspase inhibitor Q-VD-Oph by propidium iodide/annexin-V staining based flow cytometry
# [20] = test system: J-Lat 6.3; assay: Induction of apoptosis in human J-Lat 6.3 cells assessed as caspase-3 activation at 1 uM incubated for 24 hrs by flow cytometry; format: functional; method in brief: as §4
# [21] = biological target: T1, Protein kinase C (PKC) (Homo sapiens); assay: Activation of PKC in human U1 cells infected with latent HIV-1 assessed as reversal of HIV-1 latency by measuring increase in p24 antigen level at 1 to 10000 nM incubated for 48 hrs by chemiluminescent enzyme immunoassay; format: cell-based; settings: dose 1-10000 nM
# Method in brief: (§5)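 ACH-2 or U1 cells (5 × 10^5 cells/ml) incubated 48 h with graded drug concentrations. Supernatant p24 antigen measured by automated chemiluminescent immunoassay. EC50 calculated taking the maximum response with excess PMA as 100%. Means ± S.D. of three independent experiments.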
# [22] = biological target: T1, Protein kinase C (PKC) (Homo sapiens); assay: Activation of PKC in human ACH-2 cells infected with latent HIV-1 assessed as reversal of HIV-1 latency by measuring increase in p24 antigen level at 1 to 10000 nM incubated for 48 hrs by chemiluminescent enzyme immunoassay; format: cell-based; settings: ACH-2 cell line, dose 1-10000 nM; method in brief: as §5
# [23] = biological target: T1, Protein kinase C (PKC) (Homo sapiens); assay: Activation of PKC in human J-Lat 6.3 cells infected with latent HIV-1 assessed as reversal of HIV-1 latency by measuring increase of GFP-positive cells at 10 uM in presence of pan-PKC inhibitor Go-6983 incubated for 24 hrs by flow cytometry; format: cell-based; method in brief: as §2
# [24] = Toxicity in human U-937 cells assessed as reduction in cell viability after 48 hrs by WST8 assay; format: cell-based; method in brief: as §1
# [25] = test system: U1; assay: Induction of apoptosis in human U1 cells at 1 uM after 48 hrs by PI/annexin-V staining based flow cytometry; format: functional
# [26] = biological target: Protein kinase C (PKC); assay: Activation of PKC in human U1 cells infected with latent HIV-1 assessed as reversal of HIV-1 latency by measuring increase in p24 antigen level incubated for 48 hrs by chemiluminescent enzyme immunoassay; format: cell-based
# [27] = biological target: T1, Protein kinase C (PKC) (Homo sapiens); assay: Activation of PKC in human J-Lat 6.3 cells infected with latent HIV-1 assessed as reversal of HIV-1 latency by measuring increase of GFP-positive cells at 10 uM in presence of PKC alpha/beta/gamma inhibitor GF109203X incubated for 24 hrs by flow cytometry; format: cell-based; method in brief: as §2
# [28] = Induction of apoptosis in human CEM A3.01 cells assessed as caspase-3 activation at 1 uM incubated for 24 hrs by flow cytometry; format: functional; method in brief: as §4
# [29] = test system: U1; assay: Induction of apoptosis in human U1 cells assessed as caspase-3 activation at 1 uM incubated for 24 hrs by flow cytometry (reference value: 1.86%); format: functional; method in brief: as §4
# [30] = biological target: T1, Protein kinase C (PKC) (Homo sapiens); assay: Activation of PKC in CCL19-induced human CD4+ T-cells infected with latent HIV-1 assessed as reversal of HIV-1 latency by measuring increase in p24 antigen level at 2 uM incubated for 48 hrs in presence of 100 nM PMA by chemiluminescent enzyme immunoassay; format: cell-based; settings: CD4+ T cell, filed as activator
# [31] = Toxicity in human CD4+ T-cells assessed as increase in ratio of CD69+ cells incubated for 24 hrs by flow cytometry; format: cell-based; settings: cd4+ t cell
# Method in brief: (§6)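 Primary CD4+ T-cells from healthy donors treated with drug for 24 h. Cells stained with anti-CD25 and anti-CD69 antibodies (plus CD3, CD4, HLA-DR) for 30 min on ice, then marker-positive proportions quantified by flow cytometry.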
# [32] = Toxicity in human CD4+ T-cells assessed as increase in ratio of CD25+ cells incubated for 24 hrs by flow cytometry; format: cell-based; settings: cd4+ t cell; method in brief: as §6
SMILES,CC50 at 48 h [1],Activity [3],Activity [4],Activity [6],Activity [8],Activity [9],Activity [10],Activity [11],CC50 at 120 h [12],Activity [13],Activity [14],EC50 [15],Activity [16],Activity [17],Activity [18],Activity [19],Activity ([21]; filed as activator),Activity ([22]; filed as activator),CC50 at 48 h [24],EC50 [26],further results
CC(C)[C@H]1C(=O)N[C@H](CO)Cc2c[nH]c3cccc(c23)N1C [INDOLACTUM],> 100 µM,inactive,24.2%,22.2%,inactive,15.7%,17.7%,30.5%,> 100 µM,24.2%,1.72%,0.047 µM,45.1%,0.584%,47.1%,inactive,Active,Active,> 100 µM,0.36 µM,Activity [2]: inactive; Activity [5]: inactive; Activity [7]: inactive; Activity [20]: 14.1%; Activity [23]: inactive; Activity [25]: 18%; Activity [27]: inactive; Activity [28]: 2.69%; Activity [29]: 7.82%
CCCCCCCCCCc1ccc2c(c1)N(C)[C@H](C(C)C)C(=O)N[C@H](CO)C2,17.8 µM,inactive,11.5%,4.35%,inactive,7.95%,5.9%,8.42%,18.9 µM,10%,0.587%,0.43 µM,18.2%,0.127%,20.4%,inactive,Active,Active,39.2 µM,2.33 µM,Activity [2]: inactive; Activity [5]: inactive; Activity [7]: inactive; Activity [20]: 2.25%; Activity [23]: inactive; Activity [25]: 6.1%; Activity [27]: inactive; Activity [28]: 1.26%; Activity [29]: 4.66%
CCCCCCCCCCc1ccc2c(c1)N(C)[C@H](C(C)C)C(=O)N[C@H](CO)CC2,> 100 µM,–,–,–,–,–,–,–,> 100 µM,–,–,1.54 µM,–,–,–,–,Active,Active,> 100 µM,4 µM,–
C[C@H](CCC(=O)O)C[C@H](C)C[C@H](C)C(=O)/C=C(\O)[C@H](C)C[C@H](C)C/C=C/[C@@H](C)[C@@H](O)[C@@H](C)[C@@H](O)C[C@@H]1CC[C@@](C)([C@H]2CC[C@@](C)([C@@H](C)O)O2)O1,–,–,–,–,–,–,–,–,–,–,–,–,–,–,–,–,–,–,–,–,Activity [30]: Active
CC(C)[C@H]1C(=O)N[C@H](CO)Cc2cc3c(cc2N1C)C(C)(C)CCC3(C)C,19.5 µM,–,–,–,–,–,–,–,65.8 µM,–,–,2.91 µM,–,–,–,–,Active,Active,22.9 µM,9.89 µM,–
CC(=O)O[C@@]12C[C@@H](C)[C@@]3(O)[C@@H](C=C(CO)C[C@]4(O)C(=O)C(C)=C[C@@H]34)[C@@H]1C2(C)C [PROSTRATIN],> 100 µM,inactive,14%,15.6%,inactive,13.7%,12.7%,29.9%,> 100 µM,15.2%,1.47%,–,34.7%,0.307%,37.7%,inactive,–,–,> 100 µM,–,Activity [31]: Non-Toxic; Activity [20]: 8.66%; Activity [32]: Non-Toxic; Activity [25]: 14.1%; Activity [28]: 1.06%; Activity [29]: 7.83%
CCCCCCCCCCc1ccc2c(c1)N(C)[C@@H](C(C)C)C(=O)N[C@H](CO)CC2,–,–,–,–,–,–,–,–,–,–,–,–,–,–,–,–,–,–,–,–,Activity [21]: inactive; Activity [22]: inactive
CC(C)[C@@H]1C(=O)N[C@H](CO)Cc2cc3c(cc2N1C)C(C)(C)CCC3(C)C,–,–,–,–,–,–,–,–,–,–,–,–,–,–,–,–,–,–,–,–,Activity [21]: inactive; Activity [22]: inactive
